# Results published in article PMC2901902 (Nature, 2010).
# Experiments:
# [1] = tested on: H3K14ac sites in the C2C12 cell nucleus; assay: Immunofluorescence co-localization with H3K14ac in C2C12 cell nucleus; format: cell-based, mouse; conditions: ectopically expressed EGFP-fusion DPF3b; confocal fluorescence imaging
# Outline: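 C2C12 myoblasts grown in DMEM with 10% fetal calf serum were transfected with full-length human DPF3b fused to EGFP. H3K14ac was stained with the same anti-H3K14ac antibody used for ChIP and a Texas Red-conjugated secondary. Nuclear overlap of the EGFP and Texas Red signals was imaged on an automated confocal microscope and images were overlaid.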
# [2] = tested on: H3K14ac at the mouse Pitx2 promoter site; assay: Re-ChIP; format: cell-based; conditions: transfected C2C12 cells, qualitative
# Pitx2 = assay: Endogenous Pitx2 transcript level in transfected C2C12 cells; format: cell-based, mouse; conditions: C2C12 cells 2 days following transfection
molecule,measurement,setting,value
"DPF3b: full length human DPF3b cloned into pEGFP-C1 vector, transfected in C2C12 cells (protein, left off: EGFP, end not stated, kept) MATVIHNPLKALGDQFYKEAIEHCRSYNSRLCAERSVRLPFLDSQTGVAQNNCYIWMEKRHRGPGLAPGQLYTYPARCWRKKRRLHPPEDPKLRLLEIKPEVELPLKKDGFTSESTTLEALLRGEGVEKKVDAREEESIQEIQRVLENDENVEEGNEEEDLEEDIPKRKNRTRGRARGSAGGRRRHDAASQEDHDKPYVCDICGKRYKNRPGLSYHYAHTHLASEEGDEAQDQETRSPPNHRNENHRPQKGPDGTVIPNNYCDFCLGGSNMNKKSGRPEELVSCADCGRSGHPTCLQFTLNMTEAVKTYKWQCIECKSCILCGTSENDDQLLFCDDCDRGYHMYCLNPPVAEPPEGSWSCHLCWELLKEKASAFGCQA",co-localization with H3K14ac sites in C2C12 cell nucleus,[1],co-localized with H3K14ac sites
same,DPF3b/H3K14ac interaction at Pitx2 promoter,[2],interacts with H3K14ac at the Pitx2 promoter site
same,enhancement of endogenous Pitx2 transcript,Pitx2,more than 3 fold
